Compound activity deposited in PubChem by Sanford-Burnham Center for Chemical Genomics.
A selection: hits, their analogues and other compounds. The true share with any hit is near 3.9%.
XBP1 UPR activ – activators of adaptive XBP1 UPR arm, primary screen, cell-based, CHO-XBP1 luciferase reporter, luminescence, uHTS | IRE1-XBP1 UPR activation; percent of tunicamycin response, DMSO as zero | activation, % at 20 µM | 330,000 compounds, 0.33% hits;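 active = versus positive control, 20 µM dose yields 30% or more activation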;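 note: 100% = tunicamycin at 10 µg/mL and 0% = DMSO only wells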
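Signal: luciferase luminescence; Assay system: CHO-XBP1 luciferase reporter cells; Amount: one thousand reporter cells per well; Dosing: 20 µM single concentration, DMSO 1%; Benchmarks: high control tunicamycin 10 µg/mL final, low control DMSO vehicle only; Schedule: 6 h compound exposure at 37 °C, 5% CO2; Evaluation: percent activation relative to tunicamycin reference.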
tim23-1 inh – growth inhibitors of tim23-1 mutant yeast, primary screen, luminescence, uHTS; S. cerevisiae tim23-1 growth, BacTiter-Glo luminescence, 24 h; inhibition, % at 20 µM; 330,000 compounds, 1.3% hits; AID 463212, 2010;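 active = growth inhibition of the mutant yeast at or above 50%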;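 note: temperature-sensitive mutant grown at 25 °C; plate controls were DMSO-treated mutant yeast for no effect and medium wells lacking yeast for full effect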
CHOP UPR activ – activators of apoptotic CHOP UPR arm, primary screen, cell-based, CHO-CHOP luciferase reporter, luminescence, uHTS. 330,000 compounds, 0.34% hits. AID 449763, 2010. UPR activation; percent of tunicamycin response over DMSO baseline. activation, % at 10 µM;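 active = at 10 µM dose, activation of 40% or more, normalized to positive control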;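 note: 100% = tunicamycin at 10 µg/mL and 0% = DMSO alone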
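assay system = CHO CHOP reporter cells | amount = 500 CHO-CHOP cells per well | buffer or medium = F12 with 10% FBS | incubation = 16-18 h cell attachment, then 6 h compound exposure, 37 °C | detection = luminescence read with Steady-Glo | read-out = percent activation relative to tunicamycin control | controls = tunicamycin high control, DMSO low control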
tim10-1 inh – growth inhibitors of tim10-1 mutant yeast, primary screen, luminescence, uHTS; inhibition, % at 20 µM; S. cerevisiae tim10-1 ts strain growth, BacTiter-Glo, 24 h; AID 463190, 2010; 330,000 compounds, 2.2% hits;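 active = inhibition of at least 40%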;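 note: mutant grown at 25 °C; 0% = DMSO wells with yeast and 100% = wells holding no yeast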
TIM10 inh – growth inhibitors of isogenic TIM10 control yeast, primary screen, counter-screen for tim10-1 yeast inhibitor project, luminescence, uHTS. S. cerevisiae TIM10 strain growth, BacTiter-Glo luminescence, 24 h. inhibition, % at 10 µM. 330,000 compounds, 1.4% hits. AID 463195, 2010;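 active = inhibition of 40% or more at the single tested concentration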;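 note: wild-type TIM10 isogenic control strain grown at permissive 25 °C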
tim10-1 confirm – growth inhibitors of tim10-1 mutant yeast, confirmation, single concentration, luminescence, S. cerevisiae. AID 463213, 2010. inhibition, % at 20 µM. shares compounds with tim10-1 inh. S. cerevisiae tim10-1 ts strain growth, BacTiter-Glo, 24 h. 7,400 compounds, 56% hits;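 active = inhibition of yeast growth at or above a set limit in either of two repeat tests at 20 µM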;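 note: tim10-1 mutant grown at permissive 25 °C to find synthetic lethal compounds; 0% = DMSO yeast wells and 100% = medium wells without yeast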
TIM10 conf – growth inhibitors of wild-type TIM10 yeast, confirmation, counter-screen for tim10-1 synthetic lethality project, single concentration, luminescence, S. cerevisiae; shares compounds with TIM10 inh; S. cerevisiae tim10 strain growth, BacTiter-Glo luminescence, 24 h; inhibition, % at 10 µM; 4,600 compounds, 63% hits; AID 463215, 2010;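 active = inhibition of yeast growth at or above a set limit in either of two replicates at 10 µM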;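 note: this counterscreen used the strain with wild-type TIM10; 0% = yeast with DMSO and 100% = medium wells lacking yeast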
tim23-1 conf – tim23-1 mutant yeast growth inhibitors, confirmation, luminescence, single concentration; 4,400 compounds, 83% hits; S. cerevisiae tim23-1 growth, BacTiter-Glo luminescence, 24 h; inhibition, % at 20 µM; shares compounds with tim23-1 inh; AID 463218, 2010;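 active = inhibition above about 39% in either of two replicate wells at 20 µM, limit read from the data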;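 note: temperature-sensitive tim23-1 mutant grown at 25 °C; 0% = DMSO wells with yeast and 100% = medium wells without yeast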
An asterisk follows results filed as active; x = not tested or not shown.

SMILES | XBP1 UPR activ | tim23-1 inh | CHOP UPR activ | tim10-1 inh | TIM10 inh | tim10-1 confirm | TIM10 conf | tim23-1 conf
Clc1ccc(/C=C/c2nc3ccccc3[nH]2)c(Cl)c1 | -6 | 62* | -5 | 41* | 50* | 41* | 32* | 76*
Cc1csc(NC(=O)c2cc3c(s2)CCCC3)n1 | -4 | 50 | -1 | 36 | 36 | x | x | x
O=C(N/N=C/c1cccc(Cl)c1)C1CCCC1 | 4 | 42 | 5 | 27 | 20 | x | x | x
COc1cc(/C=C/c2sc3ccccc3[n+]2CCCS(=O)(=O)[O-])ccc1O | 2 | 52* | 1 | 45* | 31 | 44* | x | 50*
COc1ccccc1/C=C\C(=O)NCC(=O)N/N=C(\C)Cc1ccccc1 | -1 | 0 | -1 | -4 | -5 | x | x | x
COc1cc(/C=N\NC(=O)C2CC3C=CC2C3)ccc1O (centres undefined) | 4 | 13 | 1 | 14 | 9 | x | x | x
Cc1ccc(C(=O)N/C(=C\c2ccco2)C(=O)NCCc2c[nH]c3ccccc23)cc1 | -1 | 8 | 4 | 21 | 16 | x | x | x
O=C(Nc1ccc(Oc2ccc(Br)cc2)cc1)C1=CC=CN2CCS(=O)(=O)N=C12 | 2 | -5 | -2 | -8 | -6 | x | x | x
N#C/C(=C\c1cccnc1)C(=O)Nc1cccc2ccccc12 | -2 | 77* | 1 | 61* | 60* | 58* | 73* | 78*
O=C(COC(=O)c1ccc(O)cc1O)NC(=O)NCc1ccccc1 | 2 | 1 | 0 | -12 | 4 | x | x | x
N/C(=N\OC(=O)c1cccs1)c1ccccc1 | -6 | 71* | -4 | 65* | 70* | 63* | 36* | 67*
Cc1noc(-c2ccc(Cl)cc2)c1C(=O)O/N=C(\N)c1ccc(C(C)(C)C)cc1 | -3 | 71* | 3 | 45* | 76* | 12 | 84* | 58*
CCc1cccc2c1NC(=O)C21N2CCCC2C(C(=O)c2ccc3ccccc3c2)C12C(=O)Nc1ccccc12 (centres undefined) | 4 | 51* | 18 | 65* | 69* | 70* | 71* | 61*
COc1ccc(S(=O)(=O)N2CCN(C(=O)c3sccc3-c3ccccc3)CC2)cc1 | -2 | 18 | -1 | 26 | 3 | x | x | x
CCOc1ccc(/C=N/NC(=O)c2[nH]ncc2Br)c(O)c1 | -5 | 78* | 1 | 52* | 59* | 30* | 37* | 78*
CC(Oc1ccccc1F)c1nnc(SCC(=O)N(c2ccccc2)C2CCS(=O)(=O)C2)o1 (centres undefined) | 0 | 10 | 1 | 11 | 4 | x | x | x
Cc1cc2n(n1)C(c1ccc(O)cc1)Nc1ccccc1-2 (centres undefined) | -1 | 50* | -1 | 54* | 55* | 46* | 48* | 54*
Cc1ccccc1N1CCN(S(=O)(=O)c2ccc3oc(=O)ccc3c2)CC1 | -2 | 68* | -1 | 79* | 42* | 65* | 54* | 57*
Cc1ccc(Cl)cc1NC(=O)CC(O)(C(F)(F)F)C(F)(F)F | 2 | 53* | 2 | 55* | 39 | 57* | x | 56*
O=C(Nc1cccnc1)/C(N=Nc1c(Cl)cccc1Cl)=C(\O)c1ccccc1 | 3 | 6 | 0 | 20 | 9 | x | x | x
O=C(NC(=S)NC1CCN(Cc2ccccc2)CC1)c1ccc(F)cc1 | -2 | 35 | -1 | 3 | 0 | x | x | x
O=C(O)c1ccc(NC(=S)NC(=O)c2cncc(Br)c2)cc1 | -5 | 14 | -3 | 11 | 8 | x | x | x
N/C(=N\OC(=O)CCC1CCCC1)c1ccc(Br)cc1 | -2 | 66* | 2 | 68* | 83* | 50* | 72* | 61*
N#C/C(=C\c1ccc(Cl)cc1)c1nc2ccccc2o1 | 2 | 76* | 3 | 51* | 31 | 49* | x | 75*
O=C1OCCC1Sc1nc2ccccc2c(=O)n1-c1ccc(F)cc1 (centres undefined) | 1 | 7 | 1 | 19 | 3 | x | x | x
SMILES | XBP1 UPR activ | tim23-1 inh | CHOP UPR activ | tim10-1 inh | TIM10 inh | tim10-1 confirm | TIM10 conf | tim23-1 conf
CCN1/C(=C/c2ccc3cccc(C)c3[n+]2CC)Sc2ccccc21 | -5 | 68* | 20 | 64* | 77* | 74* | 79* | 72*
CC(=O)Oc1cccc(/C=C2\Sc3ccccc3C2=O)c1 | -1 | 86* | 0 | 44* | 33 | 48* | x | 85*
O=C(NC(=S)Nc1ccccc1N1CCCC1)c1ccccc1Br | -2 | 61* | 0 | 41* | 39 | 8 | x | 43*
O=C(Nc1ccc2nn(-c3ccccc3)nc2c1)c1ccc2c(c1)OCCO2 | -2 | 16 | 4 | 13 | 6 | x | x | x
O=C(NC(=S)Nc1ccccc1F)C1CCCCC1 | 4 | 54* | 5 | 40* | 31 | 21 | x | 48*
CCOC(=O)C1=C(COC(=O)c2ccc(C)c(S(=O)(=O)N3CCOCC3)c2)NC(=O)NC1C (centres undefined) | -1 | -2 | 3 | -12 | 13 | x | x | x
Clc1ncnc2scc(C3COc4ccccc4O3)c12 (centres undefined) | -4 | 52* | 3 | 53* | 30 | 31 | x | 31
CN1CCN(NC(=O)Nc2ccc(F)cc2)CC1 | -3 | -11 | -1 | -12 | -7 | x | x | x
N/C(=N\OC(=O)CCCOc1ccccc1)c1ccncc1 | 4 | 13 | -2 | 11 | -3 | x | x | x
CCN(Cc1ccccc1)C(c1ccncc1)c1nnnn1C(C)(C)C (centres undefined) | 0 | 53* | -2 | 41* | 30 | 39* | x | 37
COc1ccc2[nH]c3c(C)c4ccncc4c(C)c3c2c1 | -5 | 50* | -3 | 58* | 59* | 26 | 71* | 69*
COc1cc(C2C(C#N)=C(N)Oc3cc4c(cc32)OCO4)cc(OC)c1OC (centres undefined) | 9 | -7 | 1 | -3 | -19 | x | x | x
CCOC(=O)N1CCN(C(=O)CCc2ccc(S(=O)(=O)NC(C)(C)C)cc2)CC1 | -4 | -2 | -1 | 2 | 3 | x | x | x
C=CCSc1n[nH]c(-c2ccc(OCCCC)cc2)n1 | 5 | 72* | 3 | 41* | 56* | 17 | 48* | 67*
